Data on one compound can be found in ChEMBL document CHEMBL4024789, “Neutral Porphyrin Derivative Exerts Anticancer Activity by Targeting Cellular Topoisomerase I (Top1) and Promotes Apoptotic Cell Death without Stabilizing Top1-DNA Cleavage Complexes” (J Med Chem, 2018).

Active and inactive are the calls of the source. No cut-off for these calls is given here.

One assay relates to MEF. Kind of assay: Cytotoxicity against TDP1-/- MEF assessed as reduction in cell viability by MTT assay. Conditions: Mus musculus. In kind it is cell-based. An outline of the steps: (§1)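 Survival of each cell line measured across a range of compound concentrations. Percent inhibition of viability at each concentration calculated against untreated control and IC50 estimated. MEFs were TDP1+/+ and TDP1–/– primary cells. Mean ± SD of at least three experiments in duplicate.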
(In general: Tetrazolium dyes change colour on reduction, which living cells bring about.)

For assay [1], the target named is T1, DNA topoisomerase 1 (Homo sapiens, UniProt P11387).
T1 sequence (P11387 whole entry): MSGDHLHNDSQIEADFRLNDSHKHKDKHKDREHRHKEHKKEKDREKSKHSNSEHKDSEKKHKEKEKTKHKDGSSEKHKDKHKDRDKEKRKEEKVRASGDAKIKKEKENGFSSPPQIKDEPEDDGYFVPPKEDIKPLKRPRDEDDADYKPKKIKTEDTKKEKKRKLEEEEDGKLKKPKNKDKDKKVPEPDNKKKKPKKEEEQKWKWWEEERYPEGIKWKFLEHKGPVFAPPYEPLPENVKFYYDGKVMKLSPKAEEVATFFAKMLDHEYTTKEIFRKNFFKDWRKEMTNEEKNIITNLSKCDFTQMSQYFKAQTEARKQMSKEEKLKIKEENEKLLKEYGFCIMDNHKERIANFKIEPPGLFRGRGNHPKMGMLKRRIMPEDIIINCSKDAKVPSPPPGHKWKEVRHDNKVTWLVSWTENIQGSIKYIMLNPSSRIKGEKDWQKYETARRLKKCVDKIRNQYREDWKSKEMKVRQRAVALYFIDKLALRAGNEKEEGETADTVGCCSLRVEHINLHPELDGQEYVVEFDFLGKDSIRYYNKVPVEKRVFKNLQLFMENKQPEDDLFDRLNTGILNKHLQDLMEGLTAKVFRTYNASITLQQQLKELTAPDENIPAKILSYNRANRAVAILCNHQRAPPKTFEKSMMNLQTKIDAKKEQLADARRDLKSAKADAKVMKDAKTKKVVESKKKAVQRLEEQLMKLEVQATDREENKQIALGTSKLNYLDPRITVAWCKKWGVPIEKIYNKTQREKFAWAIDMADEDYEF
The assay is described as follows: Inhibition of recombinant human topoisomerase-1 expressed in baculovirus infected sf9 cells using supercoiled pBS SK(+) DNA as substrate after 15 mins by ethidium bromide staining based agarose gel electrophoresis method. An outline of the steps:
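Relaxation assay: 90 fmol supercoiled pBS (SK+) DNA with 30 fmol recombinant Top1 (Sf-9/baculovirus). Compound either preincubated with Top1 for 5 min before DNA addition, or added simultaneously with DNA; then 37 °C for 15 min. Vehicle 2% DMSO. Read on 1% agarose gel. EC50 from mean ± SD of three experiments.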

The target in assay [2] is T2, DNA topoisomerase 1 (Homo sapiens) (UniProt P11387).
T2 sequence (whole entry): T1 sequence (P11387 whole entry)
The assay is described as follows: Ratio of EC50 for recombinant human topoisomerase-1 expressed in baculovirus infected sf9 cells simultaneously incubated with substrate to EC50 for recombinant human topoisomerase-1 expressed in baculovirus infected sf9 cells preincubated for 5 mins followed by substrate addition. An outline of the steps:
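Recombinant human Top1 purified from baculovirus-infected Sf-9 cells; 30 fmol enzyme with 90 fmol supercoiled pBS (SK+) DNA (3:1 molar ratio) in relaxation buffer. Compound either preincubated with enzyme 5 min before DNA, or added simultaneously; then 37 °C, 15 min. Relaxation on 1% agarose; % inhibition quantified, EC50 from three experiments (mean ± SD).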

The target in assay [3] is T2, DNA topoisomerase 1 (Homo sapiens). The assay is described as follows: Inhibition of topoisomerase-1 in human MCF7 whole cell extracts at 0.25 to 5 uM using supercoiled pBS SK(+) DNA as substrate after 15 mins by ethidium bromide staining based agarose gel electrophoresis method. The gist of the method:
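Ex vivo relaxation assay with MCF7 whole-cell lysate as the Top1 source and supercoiled pBS (SK+) DNA. Compound either preincubated with lysate for 5 min before DNA, or added simultaneously; then 37 °C for 15 min. CPT control at 5 μM. Read on agarose gel; mean ± SD, n=3.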

In assay [4] the test system is MCF7. The assay is described as follows: Cytotoxicity against human MCF7 cells assessed as reduction in cell viability by MTT assay. It counts as functional, cell-based. The gist of the method:
as §1

Assay [5] addresses T1, DNA topoisomerase 1. Kind of assay: Binding affinity to recombinant human topoisomerase-1 expressed in baculovirus infected sf9 cells by spectrofluorimetric method. The gist of the method:
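Purified Top1 (200 nM) incubated with compound at 0–11 μM, 25 °C, 10 min. Tryptophan emission read at 350 nm (ex 295 nm). Fraction bound B = (F0 – F)/Fmax, with Fmax taken from a double-reciprocal 1/(F0 – F) vs 1/[X] plot; KD derived from this. Mean ± SD, n=3.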

The target in assay [6] is T2, DNA topoisomerase 1 (Homo sapiens). Kind of assay: Reversible inhibition of recombinant human topoisomerase-1 expressed in baculovirus infected sf9 cells at 1 uM using supercoiled pBS SK(+) DNA as substrate preincubated for 5 mins followed by substrate addition and subsequent 40 fold compound dilution measured after 15 mins by ethidium bromide staining based agarose gel electrophoresis method. The gist of the method: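 Recombinant Top1 (100 fmol) preincubated with 1 μM compound for 5 min at 37 °C in relaxation buffer. Mixture diluted 5-, 10-, 20- or 40-fold (final 0.2–0.025 μM), then 50 fmol pBS (SK+) DNA added and incubated 15 min at 37 °C. Three repeats performed.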

The target is the same in assay [7]. The assay is described as follows: Induction of proteasome-mediated topoisomerase-1 degradation in human MCF7 cells at 10 uM by Western blot method. In kind it is cell-based. Conditions: TDE = time-dependent effect. An outline of the steps: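 Whole-cell extracts of MCF7 cells treated with 10 μM for the indicated times, or preincubated with MG132 (100 nM) for 4 h before 12 h compound exposure. Top1 detected by Western blot with mouse monoclonal anti-Top1 (C21).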
In general terms: A western blot detects proteins with antibodies after separation by electrophoresis.

Assay [8] has as its system MCF7. Kind of assay: Induction of PARP cleavage in human MCF7 cells at 10 uM up to 12 hrs by Western blot method. In kind it is functional, cell-based. An outline of the steps:
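MCF7 cells treated with 10 μM for the indicated times. Full-length and cleaved PARP1 detected by Western blot of whole-cell extracts using rabbit polyclonal PARP1 antibody.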

Assay [9] has as its system MCF7. Kind of assay: Induction of ROS accumulation in human MCF7 cells at 10 uM up to 24 hrs by CM-H2DCFDA dye based spectrofluorometric method relative to control. It counts as functional. An outline of the steps:
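MCF7 cells treated with 10 μM for the indicated times, with 0.2% DMSO as vehicle control, or pretreated with NAC (10 mM) for 30 min. ROS read as DCF fluorescence from CM-H2DCFDA. Mean ± SD of three independent experiments.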

The subject of another assay is HCT-116. Kind of assay: Cytotoxicity against human HCT116 cells assessed as reduction in cell viability by MTT assay. In kind it is functional, cell-based. An outline of the steps:
as §1

Assay [10] can be described thus: Cytotoxicity against human NIH:OVCAR3 cells assessed as reduction in cell viability by MTT assay. It counts as functional, cell-based. Conditions: OVCAR-3. The gist of the method: as §1
In assay [11] the test system is MCF7. Kind of assay: Cytotoxicity against human MCF7 cells transfected with control SiRNA assessed as reduction in cell viability by MTT assay. In kind it is functional, cell-based. An outline of the steps: (§2)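 MCF7 cells transfected with Top1 or control siRNA for 72 h; knockdown confirmed by Western blot with actin as loading control. Percent survival then plotted against compound concentration.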

Assay [12] has as its system MCF7. Kind of assay: Cytotoxicity against human MCF7 cells transfected with Top1 SiRNA assessed as reduction in cell viability by MTT assay. In kind it is functional, cell-based. The gist of the method: as §2
Assay [13] deals with MCF7. Kind of assay: Cytotoxicity against human MCF7 cells assessed as reduction in cell viability up to 10 uM in presence of CPT by MTT assay. In kind it is functional, cell-based. The gist of the method: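 MCF7 cells pretreated with CPT (5 μM) for 12 h, then compound added at a range of concentrations. Viability inhibition calculated relative to control and IC50 estimated. Mean ± SD, at least three experiments in duplicate.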

For `CN(C)c1ccc(-c2c3nc(c(-c4ccc(N(C)C)cc4)c4ccc([nH]4)c(-c4ccc(C(=O)O)cc4)c4nc(c(-c5ccc(C(=O)O)cc5)c5ccc2[nH]5)C=C4)C=C3)cc1`, the IC50 – broadly, the concentration needed to halve the response being measured – with MEF is above 10000 nM; with MCF7 [4] it was 2170 nM; in the assay with HCT-116, 4390 nM; in assay [10], 5190 nM; in the assay on MCF7 [11], 2240 nM; in the assay with MCF7 [12], 8150 nM. The EC50 – broadly, the midpoint of the concentration-response curve – at DNA topoisomerase 1 [1] is 1470 nM. The Ratio EC50 in [2] is 4 to 5. The inhibition entry in [3] and in assay [6] was “Active” throughout. Also, the Kd (in general, the equilibrium constant for the complex coming apart) at DNA topoisomerase 1 [5] stood at 381 nM. In addition, the Activity entry in assay [7] is “Tde”. In addition, in the assay on MCF7 [8], the result was Active. In addition, in the assay on MCF7 [9], the “fold change (FC)” value is 3 - 5. For the same compound, the result in the assay with MCF7 [13] was inactive.
